Measurements: ChEMBL document CHEMBL3102720, “Structure-activity relationship study of permethyl ningalin B analogues as P-glycoprotein chemosensitizers” (J Med Chem, 2013)
Active and inactive are the calls of the source. The calls are words filed in the database; no cut-off is given here.

How the values were obtained:
[1] = target: T1, ATP-dependent translocase ABCB1 (Homo sapiens, UniProt P08183); experiment: Modulation of p-gp (unknown origin) transfected in human MDA435/LCC6MDR cells assessed as potentiation of paclitaxel-induced cytotoxicity at 1 uM after 5 days by MTS assay relative to untreated control; type: cell-based; conditions: 120 h
Method in brief: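 6000 LCC6MDR or LCC6 cells per well co-incubated with paclitaxel with or without 1 μM modulator for 5 days at 37 °C. […] RF = IC50 without modulator divided by IC50 with modulator. N = 2–3 experiments; mean ± SEM.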

[2] = organism: Homo sapiens; experiment: Ratio of compound activity to verapamil activity for modulation of p-gp (unknown origin) transfected in human MDA435/LCC6MDR cells assessed as potentiation of paclitaxel-induced cytotoxicity; type: cell-based
[3] = target: T1, ATP-dependent translocase ABCB1; experiment: Modulation of p-gp (unknown origin) transfected in human MDA435/LCC6MDR cells assessed as induction of doxorubicin accumulation at 1 uM after 150 mins by spectrofluorometric analysis relative to control; type: cell-based; conditions: 2.5 h
Method in brief: (§1)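 1 × 10^6 LCC6 or LCC6MDR cells incubated with 20 μM doxorubicin plus 1 μM analogue at 37 °C for 150 min; 0.1% DMSO served as negative control. Cells were washed with cold PBS and lysed in 0.75 M HCl/0.2% Triton X-100 in 2-propanol. Supernatant DOX fluorescence was read at ex 460/em 610 nm. N = 3–5 experiments; Student's t test.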

[4] = Drug uptake in human MDA435/LCC6 cells at 20 to 200 uM after 150 mins by reverse phase-HPLC analysis; type: ADME, cell-based; conditions: mda-435/lcc6, 2.5 h
Method in brief: (§2)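 3 × 10^6 LCC6 or LCC6MDR cells incubated with 20 or 200 μM analogue at 37 °C for 150 min. Cells were then pelleted, washed with cold PBS pH 7.4, lysed in 100% methanol by vortexing for 5 min and spun. The supernatant was analysed by reversed-phase C18 HPLC with UV-vis detection. N = 2 independent experiments.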

[5] = test system: MDA-435/LCC6; experiment: Induction of doxorubicin accumulation in human MDA435/LCC6 cells at 1 uM after 150 mins by spectrofluorometric analysis; type: functional, cell-based; method in brief: as §1
[6] = target: T1, ATP-dependent translocase ABCB1; experiment: Inhibition of p-gp (unknown origin) transfected in human MDA435/LCC6MDR cells assessed as reversal of doxorubicin drug resistance relative to control; type: cell-based
[7] = test system: L929; experiment: Cytotoxicity against mouse L929 cells assessed as growth inhibition after 3 days by MTS assay; type: cell-based; conditions: L929, 72 h
Method in brief: (§3)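 10 000 cells per well exposed to a concentration series of analogue for 3 days at 37 °C. Growth read by MTS proliferation assay and IC50 determined. Cells were cultured in DMEM with 10% heat-inactivated FBS and penicillin/streptomycin at 37 °C under 5% CO2.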

[8] = target: T2, Broad substrate specificity ATP-binding cassette transporter ABCG2 (Homo sapiens, UniProt Q9UNQ0); experiment: Modulation of BCRP (unknown origin) transfected in human HEK293/R2 cells assessed as potentiation of topotecan-induced cytotoxicity at 1 uM after 5 days by MTS assay relative to untreated control; type: cell-based; conditions: hek293/r2, 120 h
T2 sequence (Q9UNQ0 whole entry): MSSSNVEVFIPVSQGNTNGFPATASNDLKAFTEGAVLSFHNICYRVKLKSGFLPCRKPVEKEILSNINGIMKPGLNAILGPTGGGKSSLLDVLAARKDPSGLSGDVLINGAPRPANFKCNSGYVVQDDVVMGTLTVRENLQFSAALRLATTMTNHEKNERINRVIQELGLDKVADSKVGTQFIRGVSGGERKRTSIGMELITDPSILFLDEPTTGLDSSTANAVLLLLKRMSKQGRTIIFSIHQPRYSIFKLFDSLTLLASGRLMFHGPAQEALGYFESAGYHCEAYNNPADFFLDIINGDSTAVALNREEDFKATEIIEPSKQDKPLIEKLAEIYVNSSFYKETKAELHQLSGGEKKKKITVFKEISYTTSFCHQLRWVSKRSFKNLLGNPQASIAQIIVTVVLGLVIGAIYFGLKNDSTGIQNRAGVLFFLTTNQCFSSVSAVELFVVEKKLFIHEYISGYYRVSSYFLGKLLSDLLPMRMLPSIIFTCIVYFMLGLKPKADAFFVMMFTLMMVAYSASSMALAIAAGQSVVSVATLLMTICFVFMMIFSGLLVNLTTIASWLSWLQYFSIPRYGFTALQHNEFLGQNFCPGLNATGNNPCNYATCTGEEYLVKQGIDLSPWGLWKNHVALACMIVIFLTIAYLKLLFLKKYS
Method in brief: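 4500 HEK293/R2 or HEK293/pcDNA3.1 cells per well co-incubated with topotecan with or without 1 μM modulator for 5 days at 37 °C. Readout was MTS/PMS absorbance at 490 nm after 2 h. RF = IC50 without modulator divided by IC50 with modulator. N = 2–4 experiments.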

[9] = Cytotoxicity against human MDA435/LCC6MDR cells assessed as growth inhibition after 3 days by MTS assay; type: functional, cell-based; conditions: 72 h; method in brief: as §3
[10] = target: T1, ATP-dependent translocase ABCB1; experiment: Modulation of p-gp (unknown origin) transfected in human MDA435/LCC6MDR cells assessed as increase in intracellular drug accumulation at 20 to 200 uM after 150 mins by reverse phase-HPLC analysis; type: cell-based; conditions: 2.5 h; method in brief: as §2
[11] = target: Multidrug resistance-associated protein 1 (Homo sapiens, UniProt P33527); experiment: Modulation of MRP1 (unknown origin) transfected in human 2008/MRP1 cells assessed as potentiation of doxorubicin-induced cytotoxicity at 1 uM after 5 days by MTS assay relative to untreated control; type: cell-based; conditions: 2008/mrp1, 120 h
[12] = test system: P-gp (unknown origin); experiment: Therapeutic index, ratio of IC50 for mouse L929 cells to EC50 for modulation of p-gp (unknown origin) transfected in human MDA435/LCC6MDR cells assessed as reversal of paclitaxel resistance; type: cell-based; conditions: read-out: Ratio IC50/EC50
Method in brief: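 Therapeutic index = L929 cytotoxicity IC50 (10 000 cells, 3-day MTS) divided by EC50 for reversing paclitaxel resistance in LCC6MDR (5-day MTS co-incubation with modulator series). N = 2–5 experiments.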

[13] = Cytotoxicity against human MDA435/LCC6 cells assessed as growth inhibition after 3 days by MTS assay; type: functional, cell-based; conditions: MDA-435/LCC6, 72 h; method in brief: as §3
[14] = organism: Homo sapiens; experiment: Ratio of verapamil EC50 to compound EC50 for modulation of p-gp (unknown origin) transfected in human MDA435/LCC6MDR cells assessed as reversal of paclitaxel resistance; type: cell-based

T1 sequence (P08183 whole entry): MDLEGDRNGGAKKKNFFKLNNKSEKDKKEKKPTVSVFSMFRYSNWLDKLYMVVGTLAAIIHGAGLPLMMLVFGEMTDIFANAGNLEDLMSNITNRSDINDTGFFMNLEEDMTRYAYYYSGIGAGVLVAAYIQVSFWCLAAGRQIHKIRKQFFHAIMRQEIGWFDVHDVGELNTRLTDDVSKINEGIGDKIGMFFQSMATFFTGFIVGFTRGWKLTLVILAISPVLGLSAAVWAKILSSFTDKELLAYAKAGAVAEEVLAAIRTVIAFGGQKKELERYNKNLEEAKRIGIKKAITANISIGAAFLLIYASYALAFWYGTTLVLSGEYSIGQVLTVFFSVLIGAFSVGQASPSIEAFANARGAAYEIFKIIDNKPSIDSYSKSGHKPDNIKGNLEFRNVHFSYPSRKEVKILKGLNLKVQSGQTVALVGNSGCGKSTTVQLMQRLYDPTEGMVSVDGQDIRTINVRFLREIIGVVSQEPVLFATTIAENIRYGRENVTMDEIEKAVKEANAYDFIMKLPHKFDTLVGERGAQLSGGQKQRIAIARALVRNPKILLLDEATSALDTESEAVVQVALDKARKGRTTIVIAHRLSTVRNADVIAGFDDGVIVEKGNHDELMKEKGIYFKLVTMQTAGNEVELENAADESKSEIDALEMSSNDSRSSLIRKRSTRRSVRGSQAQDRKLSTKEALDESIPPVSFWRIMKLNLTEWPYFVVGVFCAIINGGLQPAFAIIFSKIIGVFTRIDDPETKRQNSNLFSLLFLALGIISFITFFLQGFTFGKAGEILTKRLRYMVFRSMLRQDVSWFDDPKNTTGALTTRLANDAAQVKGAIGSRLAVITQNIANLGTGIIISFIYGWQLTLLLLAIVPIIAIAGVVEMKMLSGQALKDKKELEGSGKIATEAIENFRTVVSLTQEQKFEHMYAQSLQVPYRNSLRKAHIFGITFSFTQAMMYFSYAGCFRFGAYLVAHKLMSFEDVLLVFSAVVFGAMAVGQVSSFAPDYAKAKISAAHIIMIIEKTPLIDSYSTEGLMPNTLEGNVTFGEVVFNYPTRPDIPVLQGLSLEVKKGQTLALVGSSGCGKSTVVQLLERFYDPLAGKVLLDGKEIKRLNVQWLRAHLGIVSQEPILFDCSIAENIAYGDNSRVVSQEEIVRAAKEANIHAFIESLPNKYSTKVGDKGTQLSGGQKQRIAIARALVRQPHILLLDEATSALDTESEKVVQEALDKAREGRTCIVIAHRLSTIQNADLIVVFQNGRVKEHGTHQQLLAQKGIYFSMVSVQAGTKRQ
Multidrug resistance-associated protein 1, sequence (P33527 whole entry): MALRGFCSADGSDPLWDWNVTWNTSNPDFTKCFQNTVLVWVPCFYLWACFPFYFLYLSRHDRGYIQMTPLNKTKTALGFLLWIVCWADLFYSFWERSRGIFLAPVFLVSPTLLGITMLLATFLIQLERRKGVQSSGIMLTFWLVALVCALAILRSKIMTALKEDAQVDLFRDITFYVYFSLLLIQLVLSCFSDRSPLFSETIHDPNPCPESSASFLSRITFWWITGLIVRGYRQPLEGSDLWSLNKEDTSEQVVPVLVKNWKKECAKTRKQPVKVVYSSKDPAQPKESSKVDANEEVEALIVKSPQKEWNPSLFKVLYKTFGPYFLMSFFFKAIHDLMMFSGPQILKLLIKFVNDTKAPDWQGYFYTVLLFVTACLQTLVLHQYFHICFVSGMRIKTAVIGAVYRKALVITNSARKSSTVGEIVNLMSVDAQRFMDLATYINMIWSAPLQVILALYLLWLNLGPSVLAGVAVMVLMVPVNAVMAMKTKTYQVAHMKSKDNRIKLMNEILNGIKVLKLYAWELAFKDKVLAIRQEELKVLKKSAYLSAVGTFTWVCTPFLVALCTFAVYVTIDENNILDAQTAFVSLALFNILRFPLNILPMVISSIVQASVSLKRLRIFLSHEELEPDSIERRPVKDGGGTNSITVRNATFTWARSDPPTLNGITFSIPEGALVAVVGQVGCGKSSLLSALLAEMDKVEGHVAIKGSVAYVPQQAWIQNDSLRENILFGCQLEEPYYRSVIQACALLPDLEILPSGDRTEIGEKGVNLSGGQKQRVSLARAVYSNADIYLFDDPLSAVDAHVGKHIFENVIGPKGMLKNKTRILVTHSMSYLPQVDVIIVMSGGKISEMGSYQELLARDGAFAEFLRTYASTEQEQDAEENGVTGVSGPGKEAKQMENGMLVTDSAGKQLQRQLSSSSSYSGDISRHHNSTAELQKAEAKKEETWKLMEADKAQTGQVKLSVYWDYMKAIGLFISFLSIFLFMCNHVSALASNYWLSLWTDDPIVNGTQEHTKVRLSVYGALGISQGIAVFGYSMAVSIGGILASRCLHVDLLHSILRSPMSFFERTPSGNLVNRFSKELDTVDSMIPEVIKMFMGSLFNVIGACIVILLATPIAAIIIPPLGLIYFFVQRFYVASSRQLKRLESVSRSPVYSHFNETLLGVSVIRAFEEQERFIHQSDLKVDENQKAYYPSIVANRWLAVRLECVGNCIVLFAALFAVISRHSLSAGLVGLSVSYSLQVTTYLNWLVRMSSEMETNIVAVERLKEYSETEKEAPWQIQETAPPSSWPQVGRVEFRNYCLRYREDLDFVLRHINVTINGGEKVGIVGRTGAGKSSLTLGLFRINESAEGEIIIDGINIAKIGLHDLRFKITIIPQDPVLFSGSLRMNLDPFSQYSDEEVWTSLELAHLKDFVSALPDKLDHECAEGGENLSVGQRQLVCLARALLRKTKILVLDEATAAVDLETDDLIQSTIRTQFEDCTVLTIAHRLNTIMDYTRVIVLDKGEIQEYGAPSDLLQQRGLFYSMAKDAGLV

Compound | fold change (FC) [1] | other results
COc1ccc(CN2C(=O)C(c3ccc(OC)c(OC)c3)=C(c3cc(OC)c(OC)c(OC)c3)C2=O)cc1 | 18 | Ratio [2]: 4
COc1ccc(C(=O)CN2C(=O)C(c3ccc(OC)c(OC)c3)=C(c3cc(OC)c(OC)c(OC)c3)C2=O)cc1OC | 5.1 | 
C=CCOc1cc(CN2C(=O)C(c3ccc(OC)c(OC)c3)=C(c3ccc(OC)c(OC)c3)C2=O)cc(OCC=C)c1OCC=C | 3.8 | 
COc1cc(C(=O)CN2C(=O)C(c3cc(OC)c(OC)c(OC)c3)=C(c3cc(OC)c(OC)c(OC)c3)C2=O)cc(OC)c1OC | 1.8 | 
COc1ccc(C2=C(c3cc(OC)c(OC)c(OC)c3)C(=O)N(CC(=O)c3ccc(OCc4ccccc4)cc3)C2=O)cc1OC | 16.8 | 
CCOc1cc(CN2C(=O)C(c3ccc(OC)c(OC)c3)=C(c3ccc(OC)c(OC)c3)C2=O)cc(OCC)c1OCC | 1.9 | 
COc1ccc(CCN2C(=O)C(c3ccc(OC)c(OC)c3)=C(c3cc(OC)c(OC)c(OC)c3)C2=O)cc1OC | 4.6 | 
COc1ccc(C2=C(c3ccc(OC)c(OC)c3)C(=O)N(CC(=O)c3cc(OC)c(OC)c(OC)c3)C2=O)cc1OC | 9.3 | 
COc1ccc(C2=C(c3cc(OC)c(OC)c(OC)c3)C(=O)N(CC(=O)c3cc(OC)c(OC)c(OC)c3)C2=O)cc1OC | 3.8 | 
COc1ccc(C2=C(c3ccc(OC)c(OC)c3)C(=O)N(Cc3cc(OC(C)C)c(OC(C)C)c(OC(C)C)c3)C2=O)cc1OC | 8.5 | 
COc1ccc(C2=C(c3ccc(OC)c(OC)c3)C(=O)N(CC(=O)c3ccc(OCc4ccccc4)c(OC)c3)C2=O)cc1OC | 42.7 | fold change (FC) [3]: 2.2; Drug uptake [4]: Active; Activity [5]: inactive; fold change (FC) [6]: 5.6; IC50 [7]: > 100 µM; fold change (FC) [8]: 6.9; IC50 [9]: > 100 µM; Activity [10]: Active; fold change (FC) [11]: 1.1; selectivity ratio [12]: > 1070; IC50 [13]: > 100 µM; Ratio EC50 [14]: 4.8
CCOC(=O)CN1C(=O)C(c2ccc(OC)c(OC)c2)=C(c2ccc(OC)c(OC)c2)C1=O | 7 | 
COc1ccc(C2=C(c3ccc(OC)c(OC)c3)C(=O)N(CC(=O)O)C2=O)cc1OC | 0.9 | 
COc1ccc(C(=O)CN2C(=O)C(c3cc(OC)c(OC)c(OC)c3)=C(c3cc(OC)c(OC)c(OC)c3)C2=O)cc1OC | 3.3 | 
COc1ccc(CN2C(=O)C(c3ccc(OC)c(OC)c3)=C(c3cc(OC)c(OC)c(OC)c3)C2=O)cc1OC | 13.2 | 
COc1ccc(C2=C(c3cc(OC)c(OC)c(OC)c3)C(=O)N(CC(=O)c3ccc(OCc4ccccc4)c(OC)c3)C2=O)cc1OC | 42.7 | fold change (FC) [3]: 2.3; Activity [5]: inactive; fold change (FC) [6]: 5.6; IC50 [7]: > 100 µM; fold change (FC) [8]: 8.2; IC50 [9]: > 100 µM; fold change (FC) [11]: 1.2; selectivity ratio [12]: > 909; IC50 [13]: > 100 µM; Ratio EC50 [14]: 4.1
COc1ccc(C2=C(c3cc(OC)c(OC)c(OC)c3)C(=O)N(c3cc(OC)c(OC)c(OC)c3)C2=O)cc1OC | 1.5 | 
COc1ccc(C(=O)CN2C(=O)C(c3cc(OC)c(OC)c(OC)c3)=C(c3cc(OC)c(OC)c(OC)c3)C2=O)cc1 | 4.9 | 
COc1ccc(C(=O)CN2C(=O)C(c3ccc(OC)c(OC)c3)=C(c3cc(OC)c(OC)c(OC)c3)C2=O)cc1 | 7.2 | 
COc1ccc(C2=C(c3ccc(OC)c(OC)c3)C(=O)N(CC(=O)OC(C)(C)C)C2=O)cc1OC | 3.3 | 
C=CCOc1cc(CN2C(=O)C(c3ccc(OC)c(OC)c3)=C(c3cc(OC)c(OC)c(OC)c3)C2=O)cc(OCC=C)c1OCC=C | 6.8 | 
COc1ccc(C2=C(c3ccc(OC)c(OC)c3)C(=O)N(CCn3cnc4c(N)ncnc43)C2=O)cc1OC | 1.7 | 
COc1ccc(C2=C(c3cc(OC)c(OC)c(OC)c3)C(=O)N(Cc3cc(OC)c(OC)c(OC)c3)C2=O)cc1OC | 7.4 | 
COc1ccc(C2=C(c3ccc(OC)c(OC)c3)C(=O)N(CC(=O)c3ccc(OCc4ccccc4)cc3)C2=O)cc1OC | 10.4 | 
COc1ccc(CCN(C)CCCC(C#N)(c2ccc(OC)c(OC)c2)C(C)C)cc1OC (stereo not given) |  | Activity [5]: inactive
COc1ccc(C2=C(c3ccc(OC)c(OC)c3)C(=O)N(CCn3cnc4c(=O)n(C)c(=O)n(C)c43)C2=O)cc1OC | 1.2 | 
COc1ccc(CCN2C(=O)C(c3ccc(OC)c(OC)c3)=C(c3cc(OC)c(OC)c(OC)c3)C2=O)cc1 | 12.7 | 
